In ChEMBL document CHEMBL1177649, “Synthesis and structure-affinity relationships of novel small molecule natural product derivatives capable of discriminating between serotonin 5-HT1A, 5-HT2A, 5-HT2C receptor subtypes” (Bioorg Med Chem, 2010):

Key:
Type in all cases: cell-based
[1] = molecular target: T1, 5-hydroxytryptamine receptor 2C (Homo sapiens) (UniProt P28335); experiment: Displacement of [3H]mesulergine from human cloned 5HT2C receptor expressed in HEK293 cells at 3 uM after 90 mins by liquid scintillation counting
T1 sequence (whole entry): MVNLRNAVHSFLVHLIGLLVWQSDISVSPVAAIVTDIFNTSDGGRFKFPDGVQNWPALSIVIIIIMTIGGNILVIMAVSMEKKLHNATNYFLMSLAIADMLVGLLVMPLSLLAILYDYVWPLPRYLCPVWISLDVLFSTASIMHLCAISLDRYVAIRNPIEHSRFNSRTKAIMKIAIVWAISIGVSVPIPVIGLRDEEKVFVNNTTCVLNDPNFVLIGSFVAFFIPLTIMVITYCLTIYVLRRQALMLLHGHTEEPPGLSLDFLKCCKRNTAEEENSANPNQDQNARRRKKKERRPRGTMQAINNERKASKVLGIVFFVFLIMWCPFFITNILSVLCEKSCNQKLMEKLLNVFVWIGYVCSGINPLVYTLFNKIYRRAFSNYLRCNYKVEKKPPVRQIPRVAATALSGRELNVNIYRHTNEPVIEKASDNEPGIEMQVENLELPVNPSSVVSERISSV
Method in brief: (§1)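 Crude membranes from HEK293 cells stably expressing the receptor (G418 selection) in 50 mM Tris, pH 7.4. Radioligand targeted at ~500 pM. Compound added from a 3 mM DMSO stock diluted 1:1000. Nonspecific binding defined with 5 μM NAN-190 (5-HT1A) or 5 μM mianserin (5-HT2C). Incubated ≥90 min at 25°C, then filtered through PEI-soaked GF/C filters. Percent displacement of specific binding; triplicates, 3–4 experiments.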

[2] = molecular target: T2, 5-hydroxytryptamine receptor 2A (Homo sapiens, UniProt P28223); experiment: Displacement of [3H]methylspiperone from human cloned 5HT2A receptor expressed in HEK293 cells at 3 uM after 90 mins by liquid scintillation counting
Method in brief: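 Crude membranes from HEK293 cells stably expressing the receptor (calcium phosphate transfection, G418-selected clones), in 50 mM Tris pH 7.4. Single-point screen: 3 mM DMSO stock diluted 1:1000. Radioligand targeted at about 500 pM, nonspecific binding defined by 5 μM mianserin. Incubated at least 90 min at 25°C, then filtered on PEI-soaked GF/C filters and washed cold. Percent specific displacement, triplicates, 3–4 experiments.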

[3] = molecular target: T3, 5-hydroxytryptamine receptor 1A (Homo sapiens) (UniProt P08908); experiment: Displacement of [3H]MPPF from human cloned 5HT1A receptor expressed in HEK293 cells at 3 uM after 90 mins by liquid scintillation counting; method in brief: as §1
T3 sequence (whole entry): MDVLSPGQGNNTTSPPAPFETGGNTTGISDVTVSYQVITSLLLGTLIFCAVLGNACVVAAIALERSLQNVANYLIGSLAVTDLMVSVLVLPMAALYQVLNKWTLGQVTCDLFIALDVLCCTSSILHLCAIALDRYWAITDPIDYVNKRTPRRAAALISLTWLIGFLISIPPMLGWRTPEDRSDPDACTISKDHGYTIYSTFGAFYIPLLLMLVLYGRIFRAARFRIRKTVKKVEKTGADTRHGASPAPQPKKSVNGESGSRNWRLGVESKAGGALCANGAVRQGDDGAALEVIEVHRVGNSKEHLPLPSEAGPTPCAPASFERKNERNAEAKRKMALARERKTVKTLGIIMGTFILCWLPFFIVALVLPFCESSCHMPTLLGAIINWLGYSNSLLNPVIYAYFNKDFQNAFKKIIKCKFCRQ

[4] = molecular target: T2, 5-hydroxytryptamine receptor 2A; experiment: Displacement of [3H]methylspiperone from human cloned 5HT2A receptor expressed in HEK293 cells after 90 mins by liquid scintillation counting
Method in brief: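 Nonspecific binding defined with 5 μM mianserin. Compounds in DMSO or DMSO:0.01 N HCl, non-aqueous solvent ≤1:300. Incubated ≥90 min at 25°C, then filtered. Ki from IC50 by Cheng-Prusoff, with the curve bottom fixed at zero for partial displacement. Geometric mean ± SD of 3–4 experiments in triplicate.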

[5] = molecular target: T4, 5-hydroxytryptamine receptor 2C (Homo sapiens, UniProt P28335); experiment: Displacement of [3H]mesulergine from human cloned 5HT2C receptor expressed in HEK293 cells after 90 mins by liquid scintillation counting
T4 sequence (P28335 whole entry): T1 sequence (whole entry)

T2 sequence (P28223 whole entry): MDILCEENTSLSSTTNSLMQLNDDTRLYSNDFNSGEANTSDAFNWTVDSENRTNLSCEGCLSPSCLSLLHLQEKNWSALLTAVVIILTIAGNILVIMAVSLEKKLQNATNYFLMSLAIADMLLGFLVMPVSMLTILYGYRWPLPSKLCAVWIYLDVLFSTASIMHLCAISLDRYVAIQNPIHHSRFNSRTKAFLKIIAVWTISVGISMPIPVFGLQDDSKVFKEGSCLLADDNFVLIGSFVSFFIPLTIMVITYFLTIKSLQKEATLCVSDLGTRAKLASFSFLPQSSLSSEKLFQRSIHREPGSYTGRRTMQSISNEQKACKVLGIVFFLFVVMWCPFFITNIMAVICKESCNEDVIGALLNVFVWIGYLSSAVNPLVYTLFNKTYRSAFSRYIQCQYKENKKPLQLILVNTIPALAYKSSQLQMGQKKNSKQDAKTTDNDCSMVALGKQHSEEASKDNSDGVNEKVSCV

| SMILES | Activity [1] [%] | Activity [2] [%] | Activity [3] [%] | Ki [4] [nM] | Ki [5] [nM] |
| --- | --- | --- | --- | --- | --- |
| CN1C(=N)NC(=O)/C1=C\c1c[nH]c2ccc(Br)cc12 | 0 | 0 | 6 |  |  |
| CN1C(=N)NC(=O)/C1=C\c1c[nH]c2cc(F)ccc12 | 1 | 6 | 0 |  |  |
| CCN1C(=N)N(C)/C(=C\c2c[nH]c3ccc(I)cc23)C1=O | 46 | 35 | 15 |  |  |
| CN1C(=N)N(C)/C(=C/c2c[nH]c3cc(F)ccc23)C1=O | 0 | 79 | 2 | 235 |  |
| CN1C(=N)NC(=O)/C1=C\c1c[nH]c2cc(Cl)ccc12 | 0 | 0 | 1 |  |  |
| CCN1C(=N)N(C)/C(=C/c2c[nH]c3cc(Br)ccc23)C1=O | 49 | 0 | 0 |  |  |
| CN1C(=N)NC(=O)/C1=C\c1c[nH]c2ccc(Cl)cc12 | 0 | 9 | 9 |  |  |
| CN1C(=N)NC(=O)/C1=C\c1c[nH]c2ccccc12 | 6 | 0 | 0 |  |  |
| CCN1C(=N)N(C)/C(=C\c2c[nH]c3ccc(Br)cc23)C1=O | 18 | 9 | 0 |  |  |
| Cc1ncccc1Oc1ccc(NC(=O)N2CCc3cc(Br)ccc32)cn1 |  |  |  | 3980 | 3.2 |
| Cc1ncccc1Oc1ccc(NC(=O)N2CCc3cc(I)ccc32)cn1 |  |  |  |  | 3.2 |
| O=C(Nc1cccnc1)N1CCc2cc(I)c(Cl)cc21 |  |  |  |  | 3.2 |
| Cc1cc2c(cc1I)N(C(=O)Nc1cccnc1)CC2 |  |  |  |  | 3.2 |
| CN1C(=N)N(C)/C(=C/c2c[nH]c3cc(Cl)c(Cl)cc23)C1=O | 79 | 12 | 0 |  | 46 |
| CN1C(=N)NC(=O)/C1=C\c1c[nH]c2ccc(F)cc12 | 19 | 0 | 0 |  |  |
| CN1C(=N)N(C)/C(=C/c2c[nH]c3ccc(Br)cc23)C1=O | 64 | 37 | 18 |  |  |
| CN1C(=N)N(C)/C(=C/c2c[nH]c3cc(Cl)ccc23)C1=O | 49 | 0 | 3 |  | 166 |
| CN1C(=N)N(C)/C(=C/c2c[nH]c3cc(Br)ccc23)C1=O |  |  |  |  | 2200 |
| O=C(Nc1cccnc1)N1CCc2ccccc21 |  |  |  | > 10000 |  |
| CN1C(=N)NC(=O)/C1=C\c1c[nH]c2cc(Cl)c(Cl)cc12 | 10 | 0 | 4 |  |  |
| CN1C(=N)N(C)/C(=C/c2c[nH]c3ccc(Cl)cc23)C1=O | 43 | 22 | 9 |  |  |
| CN1C(=N)N(C)/C(=C/c2c[nH]c3ccc(F)cc23)C1=O | 0 | 10 | 4 |  |  |
